B1: tRNA (parent)
chain: GUUCCGUUGGCGUAAUGGUAACGCGUCUCCCUCCUAAGGAGAAGACUGCGGGUUCGAGUCCCGUACGGAACG

Fewer inactive variants are shown than the library holds.

The data set covers variants of B1. The experiment in a line: yeast fitness relative to wild type (ratio to wild type); higher = fitter; tRNA-Arg(CCU), competitive growth, 37 C, YPD. In short, it runs like this:
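Gene amplicons from the start population and from each of six end populations were read by 100-nucleotide paired-end sequencing. Those end populations came from pooled Saccharomyces cerevisiae strains carrying tRNA-Arg(CCU) gene variants at the native locus, competed in YPD at 37°C for 24 hours. Fitness relative to wild type was worked out from changes in genotype frequencies. Genotypes needed ≥ 100 starting reads, and estimates < 0.5 were set to 0.5.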
As for C29G G44A U64G, the yeast fitness is no more than 0.5.

With C29G G48A A70U, the yeast fitness was no more than 0.5. For C30A C34U the value was 0.752.

C30A C34A: the yeast fitness is 0.76.

On to C29U C33A C34U C46G G52C, for which the yeast fitness was no more than 0.5. For C29G U32C the value was 0.563. For C29G U32A the value was 0.501. The same measure for C29G G56A C61U: no more than 0.5.

Take C29G G56A C61A: the yeast fitness turned out to be 0.547. The same measure for C30A A36U A42G: no more than 0.5; for C30A C31A: 0.611; for C30A C31G: 1.

Turning to C30A A36U G38C C66A, the yeast fitness came out at 0.577. The same measure for C29U A36U C66U G67A: 0.527; for C29G C49U U53C A57C C60G U64C G68U: no more than 0.5; for C29U G41A: 0.731. The same measure for C29U A43U C46A G50A C61G G68A: no more than 0.5. For C29U A42C A45C G50A the value was no more than 0.5.

For the variant C29U U32A, the yeast fitness worked out at 0.83. For C29U A40U the value was 0.836.

C29U A40C: the yeast fitness came to 0.815.

For the variant C29U C34U G39A G58A C60U, the yeast fitness was no more than 0.5. The same measure for C29U C46G: 1.02; for C29U C30A A45C: 0.563; for C29U A36C A43C C60A: no more than 0.5.

Regarding C29U C33U, the yeast fitness was 0.826. For C29G U32C C34U G56A the value was 0.667; for C29G C55U, no more than 0.5; for C30A A65G G67C, 0.526.

For the variant C29U A37G G39C C49U, the yeast fitness is no more than 0.5. For C29U U53C the value was 0.843; for C29G C61G, 0.54.

As for C29G C61U, the yeast fitness was found to be 0.685. With C29U A36G A40U G56C A69C, the yeast fitness was no more than 0.5. The same measure for C29G G44C A45U U47A: no more than 0.5. For C29U G38C A69U the value was 0.581. For C29G G56A G68C the value was no more than 0.5; for C29U G48C G52A, 0.591; for C30A A36G, 0.819. Regarding C29U C30U U32C C55G G58A U64A, the yeast fitness was no more than 0.5.

Turning to C30A A40G A65G, the yeast fitness is 0.967. The same measure for C29G C55A A65G: no more than 0.5. For C30A A40U G41C C61G G63C the value was no more than 0.5. For C30A A40U G51C C61U the value was 0.646. For C29U G52A, the yeast fitness is 0.728. For C30A A45U C49A G63U A70U the value was 0.523.

As for C29U C34G G38C U54A A57C, the yeast fitness is no more than 0.5. For C30A C34G C60A U64A the value was 0.541. For C29U G50C U53C A57U C61G the value was no more than 0.5.

Consider C30A C31U A45C C55G C60A, for which the yeast fitness is no more than 0.5.

For the variant C29U G50C U59A, the yeast fitness is 0.605. Turning to C29U C33A G63A A65C C66A, the yeast fitness is no more than 0.5. Regarding C30A A45C C46U, the yeast fitness was found to be 0.613.

In the case of C29U C61G A65U, the yeast fitness was no more than 0.5.

On to C29U C33A G63C A65C C66A, for which the yeast fitness is no more than 0.5. The same measure for C30A A57G: 0.74. The same measure for C29U C30G A70C: 0.536; for C29G U47G C49G U54G: no more than 0.5.

For C30A C31U A45C C49U C55G, the yeast fitness is no more than 0.5.

C29U A37G C49U: the yeast fitness was determined as 0.613. The same measure for C29U A37C A65C: no more than 0.5; for C29G G50C U53C: no more than 0.5. The same measure for C29G U32C A36G C60A: no more than 0.5; for C29U C49G G58C: no more than 0.5. For C29U A37C A40G A42U the value was no more than 0.5; for C29G C46U A70U, 0.618.

Take C30A C31G U32A C60U: the yeast fitness is no more than 0.5. For C29U C31U A70G the value was 0.726. For C29U C30A G38A, the yeast fitness was no more than 0.5. As for C29G U32C C46U, the yeast fitness is no more than 0.5. The same measure for C29U G41C C62U: 0.552; for C29U U47A A65C: no more than 0.5; for C29U A40C G56C C61G C62G G68C: no more than 0.5. Take C29U C30U C31G C34G A37C A45G: the yeast fitness is no more than 0.5. The same measure for C29G G67C: 0.667; for C29G U35G C62U A69U: no more than 0.5. Consider C29U A37U C46U, for which the yeast fitness is 0.602.

For the variant C29U G63A G67A, the yeast fitness came out at 0.523. The same measure for C29G U35C A57G: no more than 0.5; for C29U U32A C33U G67U A70G: no more than 0.5. Regarding C30A A36U G68A, the yeast fitness was 0.543. The same measure for C29G U35G C60G: no more than 0.5. C30A A57U C61U A69G: the yeast fitness is no more than 0.5. The same measure for C30A A43G A69U: 0.618; for C29G G52C: no more than 0.5.

For the variant C29U A40G U47A, the yeast fitness was determined as 0.582. In the case of C29U C34G A43U C62U, the yeast fitness is no more than 0.5. The same measure for C29U C55G: 0.614; for C29U C31G A37C G50A: no more than 0.5. C29G G44U A65G: the yeast fitness is no more than 0.5.

Regarding C30A C46A G56A A69U, the yeast fitness is no more than 0.5. As to C30A A57G A70U, the yeast fitness amounted to 0.765. The same measure for C29U U59A: 0.701; for C29U U59C: 0.868.

As to C29G U53A, the yeast fitness stood at 0.523. For C29U C49U U59A the value was no more than 0.5. For the variant C29U G51A G56A G63C, the yeast fitness worked out at 0.528. For C30A A70U the value was 1.02. The same measure for C30A A70G: 0.983; for C29U C31U G67U: 0.593; for C30A C33U: 0.738. For C29U A42G U64C the value was 0.592; for C30A A36C G52A, no more than 0.5. On to C29U U35C C61G, for which the yeast fitness stood at 0.672. Consider C29G U35A G68C, for which the yeast fitness was no more than 0.5. The same measure for C29U C30U: 0.763; for C29U C30A: 0.744. For C29U C30G the value was 0.716; for C29G U35C A45U C60G G63C, 0.669.

Take C29G G41C A57U: the yeast fitness is no more than 0.5. The same measure for C30A A40G A42U C62A: no more than 0.5; for C29U A57U C62A: no more than 0.5; for C29U G63A: 0.803.

As for C29G G68A, the yeast fitness came to 0.595. Consider C29U G44A A57G, for which the yeast fitness came out at 0.623. The same measure for C29G C66U: 0.648; for C29G C66A: 0.506; for C29G U32G G38A U53C A57U C62U: no more than 0.5. For C29U A40U A57G U64C the value was no more than 0.5. As to C29G G48A A69U, the yeast fitness is 0.542. For C29U U59G C66U the value was 0.732; for C29G U32A C33U, no more than 0.5; for C29U A36C G48A G50C, no more than 0.5. For C29G G63C A70U the value was no more than 0.5; for C29U C61G, 0.658. C29U C61A: the yeast fitness came to 0.611. For C29G C49G G50C A69U A70C the value was no more than 0.5; for C29G G56C C61A, 0.512. The same measure for C29U G39A C46A: 1.13; for C29U A43U C46A: 0.76.

For the variant C30A C31G G38C A57C, the yeast fitness is no more than 0.5. The same measure for C29U C49A G68C: 0.584; for C29U A42U C66A: 0.567.

Turning to C29U C62G, the yeast fitness was 0.656. The same measure for C29U C62U: 0.763. For C29U A42U C61U C66A, the yeast fitness was no more than 0.5. C29U C46U C66U: the yeast fitness worked out at 0.63.

As to C29U A36C A57U, the yeast fitness was no more than 0.5. The same measure for C29G G41C C66G G68A: 0.587; for C30A A45C C46U A57C: no more than 0.5. The same measure for C29U A37G G48A G68C A69U: 0.662; for C29G G50C C55U: no more than 0.5. As to C30A C31U A42C, the yeast fitness turned out to be 0.943. The same measure for C29U C31A A69U: 0.627; for C29U C31U A57C C62U: 0.558; for C29G G56A: 0.632. For C29U C55U C66U the value was 0.58. For the variant C29U G56A C66U, the yeast fitness worked out at 0.619. For C30A A45U the value was 0.997.

As for C30A A45G, the yeast fitness was 0.896. For C30A A37C A43U the value was 0.608; for C29U G48C G52A A69U, no more than 0.5.

For the variant C29G U59C, the yeast fitness was determined as 0.606. For C29U A45C G67A the value was 0.536; for C29U U54C, 0.83. The same measure for C30A C34A A43C C62U: no more than 0.5; for C29G C62A: 0.506. In the case of C29G C62U, the yeast fitness is 0.721. The same measure for C29U C34A A42U U47C: 0.64. Consider C29U A40G U47A C61U C62A A70G, for which the yeast fitness is no more than 0.5. For C30A C31A G38A C49U G52A C66U the value was no more than 0.5. The same measure for C29U C31G C34A: no more than 0.5; for C29G C60G C61U: 0.52; for C29U A45U C61U: 0.644. For the variant C29G C55U G67C, the yeast fitness was no more than 0.5.

As to C29U G48A, the yeast fitness stood at 0.986. The same measure for C29U G48C: 0.859.

The record behind these values is the RNAGym collection of RNA variant scans (doi:10.1126/science.aae0568).
